Results from ChEMBL document CHEMBL4138173, “Molecular docking, design, synthesis and antifungal activity study of novel triazole derivatives” (2018).
Values after ≈ are worked out from the molar mass of the structure shown.

What was measured:
Type in all cases: functional
Cryptococcus neoformans = test: Antifungal activity against Cryptococcus neoformans after 72 hrs
In short: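 NCCLS-based broth dilution against C. neoformans. Test agents were in DMSO in growth medium, inoculated and held at 35 °C, and MIC80 was read at 72 h. MIC80 is the first well with roughly 80% less growth than the drug-free well. Each value averages three replicate tests.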

Candida albicans = test: Antifungal activity against Candida albicans SC5314 after 24 hrs; settings: SC5314, 24 h
In short: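 Broth dilution MIC per NCCLS recommendations. Compounds were dissolved in DMSO in growth medium, then inoculated and incubated at 35 °C, with growth read at 24 h for C. albicans. MIC80 is the first well showing about 80% growth reduction versus the drug-free well. Values are the mean of three replicate tests.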

Aspergillus fumigatus = test: Antifungal activity against Aspergillus fumigatus after 5 to 7 days
In short: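 Filamentous fungi were tested by broth dilution following NCCLS recommendations. Compounds were dissolved in DMSO in growth medium, inoculated and incubated at 35 °C, with MIC80 read after 5–7 days. MIC80 is the first well with approximately 80% growth reduction relative to the drug-free well. Results are the mean of three replicates.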

SMILES | MIC80 (Cryptococcus neoformans) [µg/mL] | MIC80 (Candida albicans) [µg/mL] | MIC80 (Aspergillus fumigatus) [µg/mL]
CCN(C1CC1)[C@H](C)[C@](O)(Cn1cncn1)c1ccc(F)cc1F | 1 (≈ 2.97 µM) | 1 (≈ 2.97 µM) | > 64
CC(C)N[C@H](C)[C@](O)(Cn1cncn1)c1ccc(F)cc1F | 0.25 (≈ 0.806 µM) | 0.25 (≈ 0.806 µM) | 16 (≈ 51.6 µM)
COCCCN[C@H](C)[C@](O)(Cn1cncn1)c1ccc(F)cc1F | 0.5 (≈ 1.47 µM) | 0.25 (≈ 0.734 µM) | 2 (≈ 5.88 µM)
C[C@@H](n1cc(-c2ccccc2)nn1)[C@](O)(Cn1cncn1)c1ccc(F)cc1F | 0.0625 (≈ 0.158 µM) | 0.125 (≈ 0.315 µM) | 16 (≈ 40.4 µM)
CCc1ccc(-c2cn([C@H](C)[C@](O)(Cn3cncn3)c3ccc(F)cc3F)nn2)cc1 | 0.5 (≈ 1.18 µM) | 0.5 (≈ 1.18 µM) | > 64
C[C@@H](N(Cc1ccc(Cl)cc1)C1CC1)[C@](O)(Cn1cncn1)c1ccc(F)cc1F | 4 (≈ 9.24 µM) | 8 (≈ 18.5 µM) | > 64
C[C@@H](n1cc(-c2cccnc2)nn1)[C@](O)(Cn1cncn1)c1ccc(F)cc1F | 1 (≈ 2.52 µM) | 0.5 (≈ 1.26 µM) | > 64
C[C@@H](n1cc(C2CC2)nn1)[C@](O)(Cn1cncn1)c1ccc(F)cc1F | 0.0625 (≈ 0.173 µM) | 0.0625 (≈ 0.173 µM) | 32 (≈ 88.8 µM)
C[C@@H](NC1CCCCC1)[C@](O)(Cn1cncn1)c1ccc(F)cc1F | 0.5 (≈ 1.43 µM) | 0.5 (≈ 1.43 µM) | 8 (≈ 22.8 µM)
C[C@@H](NCc1ccc(Br)cc1)[C@](O)(Cn1cncn1)c1ccc(F)cc1F | 0.125 (≈ 0.286 µM) | 0.0156 (≈ 0.0357 µM) | 0.5 (≈ 1.14 µM)
COc1ccc(-c2cn([C@H](C)[C@](O)(Cn3cncn3)c3ccc(F)cc3F)nn2)cc1 | 0.0625 (≈ 0.147 µM) | 0.125 (≈ 0.293 µM) | > 64
CCC(C)N[C@H](C)[C@](O)(Cn1cncn1)c1ccc(F)cc1F (stereo partly specified) | 0.125 (≈ 0.385 µM) | 0.125 (≈ 0.385 µM) | 4 (≈ 12.3 µM)
CCCN(C1CC1)[C@H](C)[C@](O)(Cn1cncn1)c1ccc(F)cc1F | 2 (≈ 5.71 µM) | 1 (≈ 2.85 µM) | 8 (≈ 22.8 µM)
C[C@@H](n1cc(CN)nn1)[C@](O)(Cn1cncn1)c1ccc(F)cc1F | 0.25 (≈ 0.716 µM) | 0.25 (≈ 0.716 µM) | > 64
CCCCN[C@H](C)[C@](O)(Cn1cncn1)c1ccc(F)cc1F | 0.125 (≈ 0.385 µM) | 0.125 (≈ 0.385 µM) | 8 (≈ 24.7 µM)
C[C@@H](N=[N+]=[N-])[C@](O)(Cn1cncn1)c1ccc(F)cc1F | 0.0625 (≈ 0.212 µM) | 0.0156 (≈ 0.053 µM) | 8 (≈ 27.2 µM)
C[C@@H](n1cc(-c2cccc(Cl)c2)nn1)[C@](O)(Cn1cncn1)c1ccc(F)cc1F | 0.0625 (≈ 0.145 µM) | 0.0625 (≈ 0.145 µM) | > 64
C[C@@H](n1cc(-c2ccc(Br)cc2)nn1)[C@](O)(Cn1cncn1)c1ccc(F)cc1F | 0.25 (≈ 0.526 µM) | 0.25 (≈ 0.526 µM) | > 64
C[C@@H](n1cc(-c2ccccc2F)nn1)[C@](O)(Cn1cncn1)c1ccc(F)cc1F | 0.125 (≈ 0.302 µM) | 0.125 (≈ 0.302 µM) | 32 (≈ 77.2 µM)
C[C@@H](N1CCCC1)[C@](O)(Cn1cncn1)c1ccc(F)cc1F | 0.125 (≈ 0.388 µM) | 0.125 (≈ 0.388 µM) | 1 (≈ 3.1 µM)
C[C@@H](NCC1CC1)[C@](O)(Cn1cncn1)c1ccc(F)cc1F | 0.125 (≈ 0.388 µM) | 0.125 (≈ 0.388 µM) | 8 (≈ 24.8 µM)
CCCCCN[C@H](C)[C@](O)(Cn1cncn1)c1ccc(F)cc1F | 0.125 (≈ 0.369 µM) | 0.125 (≈ 0.369 µM) | 4 (≈ 11.8 µM)
